# The source made the active and inactive calls. The rule behind the calls is not given here.
# Columns and labels:
# A549 [1] = test: In vitro cytotoxicity evaluated against human lung cancer (A549 cell line); NA is not active; type: functional, cell-based
# Procedure, shortened: (§1)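 SRB assay on human tumour cell lines. Absorbance read at 562 nm and compared with untreated cells. ED50 is the concentration giving a 50% reduction in absorbance.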
# KB [2] = test: In vitro percent inhibition evaluated against human epidermoid nasopharynx carcinoma (KB cell line) at >20 ug/mL; type: functional
# Procedure, shortened: (§2)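 Same SRB cytotoxicity assay, absorbance at 562 nm versus untreated cells. Value is the percentage inhibition at the concentration tested.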
# SK-MEL-2 [3] = test: In vitro cytotoxicity evaluated against human melanoma cancer (SKMEL-2 cell line); type: functional; conditions: read-out: ED50 (the source's name); procedure, shortened: as §1
# SK-MEL-2 [4] = test: In vitro percent inhibition evaluated against human melanoma cancer (SKMEL-2 cell line) at >20 ug/mL; type: functional; procedure, shortened: as §2
# Tubulin alpha chain = Tubulin alpha chain (Sus scrofa, UniProt P02550); test: Inhibitory concentration required against tubulin polymerization determined using tubulin assay; type: functional
# Tubulin alpha chain, sequence (P02550 whole entry, looked up): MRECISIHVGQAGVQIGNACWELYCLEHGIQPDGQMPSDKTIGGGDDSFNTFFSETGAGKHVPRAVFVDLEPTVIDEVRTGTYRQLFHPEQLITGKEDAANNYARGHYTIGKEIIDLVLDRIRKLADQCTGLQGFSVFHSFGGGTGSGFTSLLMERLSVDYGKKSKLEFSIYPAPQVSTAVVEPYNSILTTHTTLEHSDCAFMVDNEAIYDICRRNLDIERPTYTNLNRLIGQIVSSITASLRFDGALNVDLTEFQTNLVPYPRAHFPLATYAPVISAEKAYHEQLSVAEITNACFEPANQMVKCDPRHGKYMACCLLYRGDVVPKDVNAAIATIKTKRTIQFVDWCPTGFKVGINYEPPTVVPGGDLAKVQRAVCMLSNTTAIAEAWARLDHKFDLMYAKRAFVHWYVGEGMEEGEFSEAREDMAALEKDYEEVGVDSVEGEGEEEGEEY
# Procedure, shortened: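 Tubulin polymerization assay. IC50 is the concentration that inhibits extent of assembly by 50% after 20 min at 26 °C. At least two independent experiments per compound.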
# KB [5] = test: In vitro cytotoxicity evaluated against human epidermoid nasopharynx carcinoma (KB cell line); type: functional; conditions: read-out: ED50 (the source's name); procedure, shortened: as §1
# 1A9 [6] = test: In vitro cytotoxicity evaluated against human ovarian cancer (1A9 cell line); type: functional; conditions: read-out: ED50 (the source's name); procedure, shortened: as §1
# HOS [7] = test: In vitro percent inhibition evaluated against human bone carcinoma (HOS cell line) at >20 ug/mL; type: functional; procedure, shortened: as §2
# MCF7 [8] = test: In vitro percent inhibition evaluated against human breast cancer (MCF-7 cell line) at >20 ug/mL; type: functional; procedure, shortened: as §2
# 1A9 [9] = test: In vitro percent inhibition evaluated against human ovarian cancer (1A9 cell line) at >20 ug/mL; type: functional; procedure, shortened: as §2
# MCF7 [10] = test: In vitro cytotoxicity evaluated against human breast cancer (MCF-7 cell line); type: functional; conditions: read-out: ED50 (the source's name); procedure, shortened: as §1
# HOS [11] = test: In vitro cytotoxicity evaluated against human bone carcinoma (HOS cell line); type: functional; conditions: read-out: ED50 (the source's name); procedure, shortened: as §1
# U-87 MG [12] = test: In vitro cytotoxicity evaluated against human glioblastoma carcinoma (U87-MG cell line); NA is not active; type: functional, cell-based; conditions: U-87MG ATCC; procedure, shortened: as §1
# U-87 MG [13] = test: In vitro cytotoxicity evaluated against human glioblastoma carcinoma (U87-MG cell line); type: functional, U-87MG ATCC; conditions: read-out: ED50 (the source's name); procedure, shortened: as §1
# A549 [14] = test: In vitro percent inhibition evaluated against human lung cancer (A549 cell line) at >20 ug/mL; type: functional; procedure, shortened: as §2
# U-87 MG [15] = test: In vitro percent inhibition evaluated against human glioblastoma carcinoma (U87-MG cell line) at >20 ug/mL; type: functional, U-87MG ATCC; procedure, shortened: as §2
# A549 [16] = test: In vitro cytotoxicity evaluated against human lung cancer (A549 cell line); type: functional; conditions: read-out: ED50 (the source's name); procedure, shortened: as §1
# KB [17] = test: In vitro cytotoxicity evaluated against human epidermoid nasopharynx carcinoma (KB cell line); NA is not active; type: functional, cell-based; procedure, shortened: as §1
# 1A9 [18] = test: In vitro cytotoxicity evaluated against human ovarian cancer (1A9 cell line); NA is not active; type: functional, cell-based; procedure, shortened: as §1
# HOS [19] = test: In vitro cytotoxicity evaluated against human bone carcinoma (HOS cell line); NA is not active; type: functional, cell-based; procedure, shortened: as §1
Structure (SMILES),ED50 (A549 [1]),Inhibition (KB [2]) [%],EC50 (SK-MEL-2 [3]) [µg/mL],Inhibition (SK-MEL-2 [4]) [%],IC50 (Tubulin alpha chain) [µM],EC50 (KB [5]) [µg/mL],EC50 (1A9 [6]) [µg/mL],Inhibition (HOS [7]) [%],Inhibition (MCF7 [8]) [%],Inhibition (1A9 [9]) [%],EC50 (MCF7 [10]) [µg/mL],EC50 (HOS [11]) [µg/mL],ED50 (U-87 MG [12]),EC50 (U-87 MG [13]) [µg/mL],Inhibition (A549 [14]) [%],Inhibition (U-87 MG [15]) [%],EC50 (A549 [16]) [µg/mL],ED50 (KB [17]),ED50 (1A9 [18]),ED50 (HOS [19])
COC(=O)Cc1cccc2c(O)cc(-c3ccccc3)nc12,inactive,8,> 20,12,30,> 20,> 20,7,15,30,> 20,> 20,inactive,,,,,,,
O=C(O)Cc1ccc2nc(-c3ccccc3F)cc(O)c2c1,,36,> 20,17,5.2,> 20,> 20,15,16,37,> 20,> 20,,> 20,24,9,> 20,,,
O=C(O)Cc1cccc2nc(-c3ccccc3F)cc(O)c12,,,> 20,9,> 40,,,,7,,> 20,,inactive,,8,,> 20,inactive,inactive,inactive
COC(=O)Cc1cccc2c(O)cc(-c3ccccc3F)nc12,,29,> 10,11,5.5,> 10,7.5,18,14,,> 10,> 10,inactive,,22,,> 10,,,
O=C(O)Cc1ccc2c(O)cc(-c3ccccc3F)nc2c1,,8,> 20,14,10,> 20,> 20,,13,15,> 20,,inactive,,21,,> 20,,,inactive
O=C(O)Cc1cccc2c(O)cc(-c3ccccc3F)nc12,,,0.05,,> 40,0.03,0.02,,,,0.12,0.04,,0.07,,,0.06,,,
O=C(O)Cc1cccc2c(O)cc(-c3ccccc3)nc12,,,0.06,,> 40,0.04,0.04,,,,0.44,0.07,,0.12,,,0.11,,,

# Reference: ChEMBL document CHEMBL1136183, “Antitumor agents. Part 226: synthesis and cytotoxicity of 2-phenyl-4-quinolone acetic acids and their esters” (Bioorg Med Chem Lett, 2003)
